Measurements as given in ChEMBL document CHEMBL4052637, “Discovery and Characterization of R/S-N-3-Cyanophenyl-N'-(6-tert-butoxycarbonylamino-3,4-dihydro-2,2-dimethyl-2H-1-benzopyran-4-yl)urea, a New Histone Deacetylase Class III Inhibitor Exerting Antiproliferative Activity against Cancer Cell Lines” (J Med Chem, 2017).
The source made the active and inactive calls. No cut-off for these calls is given here.

Experiments:
Hs 683 [1] = assay: Antiproliferative activity against human Hs683 cells after 72 hrs by MTT assay; type: functional, cell-based; details: Hs 683, 72 h
Method in brief: (§1)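 MTT assay: cells in RPMI 1640 with 10% heat-inactivated FCS at 37 °C and 5% CO2 were seeded 24 h before treatment. They were exposed 72 h to compound at 0.01–100 μM, with DMSO as solvent.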

Hs 683 [2] = assay: Cell cycle arrest in human Hs683 cells assessed as accumulation at sub-G1 phase at IC50 for MTT assay after 24 to 48 hrs by propidium iodide staining-based flow cytometry; type: functional
Method in brief: (§2)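 Cells were exposed to compound at the IC50 for each line from the 72 h MTT assay, or to a reference HDAC inhibitor at 2 μM. Cell cycle distribution was analyzed after 24 and 48 h. Results are mean ± SD of three independent experiments, with p values against control cells.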

[3] = Antiproliferative activity against human U373 cells after 72 hrs by MTT assay; type: functional, cell-based, U-373MG ATCC; details: U373 MG; method in brief: as §1
Hs 683 [4] = assay: Cell cycle arrest in human Hs683 cells assessed as accumulation at G1 phase at IC50 after 24 to 48 hrs by propidium iodide staining-based flow cytometry; type: functional; method in brief: as §2
U-373MG ATCC [5] = assay: Cell cycle arrest in human U373 cells assessed as accumulation at sub-G1 phase at IC50 for MTT assay after 24 to 48 hrs by propidium iodide staining-based flow cytometry; type: functional; method in brief: as §2
T98G = assay: Antiproliferative activity against human T98G cells after 72 hrs by MTT assay; type: functional, cell-based; method in brief: as §1
U-373MG ATCC [6] = assay: Cell cycle arrest in human U373 cells assessed as accumulation at G2/M phase at IC50 after 24 to 48 hrs by propidium iodide staining-based flow cytometry; type: functional; method in brief: as §2
Hs 683 [7] = assay: Cell cycle arrest in human Hs683 cells assessed as accumulation at G2/M phase at IC50 after 24 to 48 hrs by propidium iodide staining-based flow cytometry; type: functional; method in brief: as §2
[8] = Selectivity index, ratio of IC50 for mouse astrocytes to IC50 for human U373 cells
[9] = target: T1, NAD-dependent protein deacetylase sirtuin-2 (Homo sapiens, UniProt Q8IXJ6); assay: Inhibition of N-terminal His-tagged recombinant human SIRT-2 expressed in Escherichia coli using Fluor-de-Lys-SIRT1 as substrate after 15 mins by fluorescence assay
T1 sequence (Q8IXJ6 whole entry): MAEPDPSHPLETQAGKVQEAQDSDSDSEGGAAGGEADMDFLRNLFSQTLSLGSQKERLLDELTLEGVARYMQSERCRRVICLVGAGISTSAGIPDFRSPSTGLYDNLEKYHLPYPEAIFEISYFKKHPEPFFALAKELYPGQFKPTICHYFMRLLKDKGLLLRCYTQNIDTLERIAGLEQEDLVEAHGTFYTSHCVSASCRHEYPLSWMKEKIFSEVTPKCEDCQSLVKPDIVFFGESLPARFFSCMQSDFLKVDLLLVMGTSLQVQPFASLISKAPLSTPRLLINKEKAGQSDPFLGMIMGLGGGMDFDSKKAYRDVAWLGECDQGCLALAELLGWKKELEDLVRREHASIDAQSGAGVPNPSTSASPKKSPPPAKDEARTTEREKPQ

[10] = Selectivity index, ratio of IC50 for mouse astrocytes to IC50 for human T98G cells
[11] = target: T2, NAD-dependent protein deacetylase sirtuin-1 (Homo sapiens, UniProt Q96EB6); assay: Inhibition of N-terminal His-tagged recombinant human SIRT-1 expressed in Escherichia coli using Fluor-de-Lys-SIRT1 as substrate after 15 mins by fluorescence assay
T2 sequence (Q96EB6 whole entry): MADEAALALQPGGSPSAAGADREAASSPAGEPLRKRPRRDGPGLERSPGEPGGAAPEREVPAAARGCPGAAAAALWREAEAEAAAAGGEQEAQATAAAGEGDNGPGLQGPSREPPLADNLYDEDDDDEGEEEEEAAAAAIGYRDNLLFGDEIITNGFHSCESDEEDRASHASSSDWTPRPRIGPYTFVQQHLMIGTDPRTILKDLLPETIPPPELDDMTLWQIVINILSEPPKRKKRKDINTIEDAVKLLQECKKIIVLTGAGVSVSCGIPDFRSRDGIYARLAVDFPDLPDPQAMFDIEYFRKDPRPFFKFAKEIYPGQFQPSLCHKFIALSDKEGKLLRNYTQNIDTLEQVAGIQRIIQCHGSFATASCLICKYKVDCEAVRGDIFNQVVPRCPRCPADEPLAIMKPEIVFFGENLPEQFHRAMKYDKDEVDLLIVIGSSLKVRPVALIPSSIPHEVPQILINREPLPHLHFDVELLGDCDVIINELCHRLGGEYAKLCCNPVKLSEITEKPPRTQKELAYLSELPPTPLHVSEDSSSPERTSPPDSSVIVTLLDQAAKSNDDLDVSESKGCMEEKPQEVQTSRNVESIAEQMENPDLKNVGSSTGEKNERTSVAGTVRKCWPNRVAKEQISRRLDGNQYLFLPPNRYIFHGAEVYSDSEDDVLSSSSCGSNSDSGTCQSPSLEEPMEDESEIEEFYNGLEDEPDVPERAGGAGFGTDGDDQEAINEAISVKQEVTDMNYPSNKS

[12] = Selectivity index, ratio of IC50 for mouse astrocytes to IC50 for human Hs683 cells
[13] = target: NAD-dependent protein deacetylase sirtuin-3, mitochondrial (Homo sapiens, UniProt Q9NTG7); assay: Inhibition of N-terminal His-tagged recombinant human SIRT-3 expressed in Escherichia coli using Fluor-de-Lys-SIRT1 as substrate after 15 mins by fluorescence assay
NAD-dependent protein deacetylase sirtuin-3, mitochondrial, sequence (Q9NTG7 whole entry): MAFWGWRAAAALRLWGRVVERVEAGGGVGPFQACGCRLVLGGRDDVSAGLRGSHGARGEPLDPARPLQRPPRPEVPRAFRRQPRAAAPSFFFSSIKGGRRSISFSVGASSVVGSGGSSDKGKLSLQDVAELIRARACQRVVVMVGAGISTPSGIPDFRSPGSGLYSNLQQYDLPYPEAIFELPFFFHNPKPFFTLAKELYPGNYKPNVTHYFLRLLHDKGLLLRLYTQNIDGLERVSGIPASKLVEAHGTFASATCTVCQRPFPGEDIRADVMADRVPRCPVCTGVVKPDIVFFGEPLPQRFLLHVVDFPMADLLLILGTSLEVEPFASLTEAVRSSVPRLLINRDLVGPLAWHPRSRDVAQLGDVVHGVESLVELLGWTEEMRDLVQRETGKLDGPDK

Row | SMILES | IC50 (Hs 683 [1]) | IC50 [3] | IC50 (T98G) | also measured
1 | NC(=O)C1CCCc2c1[nH]c1ccc(Cl)cc21 (centres undefined) | 116 µM | 157 µM |  | Activity (Hs 683 [2]): inactive; Activity (Hs 683 [4]): Active; Activity (U-373MG ATCC [5]): inactive
2 | CC(C)(C)OC(=O)Nc1ccc2c(c1)C(NC(=O)Nc1cccc(CN)c1)CC(C)(C)O2 (racemic) | 95 µM | > 100 µM | > 100 µM | 
3 | CC(C)(C)OC(=O)Nc1ccc2c(c1)C(NC(=O)Nc1ccccc1Cl)CC(C)(C)O2 (racemic) | 34 µM | 59 µM | 88 µM | 
4 | CC(C)(C)OC(=O)Nc1ccc2c(c1)C(NC(=O)Nc1ccc(Cl)cc1)CC(C)(C)O2 (centres undefined) | 26 µM | 22 µM | 26 µM | 
5 | CC(NC(=O)c1ccccc1/N=C/c1c(O)ccc2ccccc12)c1ccccc1 (centres undefined) [SIRTINOL] | 33.9 µM | 39.3 µM |  | Activity (U-373MG ATCC [6]): Active; Activity (Hs 683 [2]): inactive; Activity (Hs 683 [7]): Active; Activity (Hs 683 [4]): Active; Activity (U-373MG ATCC [5]): inactive
6 | CC(C)(C)OC(=O)Nc1ccc2c(c1)C(NC(=O)Nc1cccc(Cl)c1)CC(C)(C)O2 (centres undefined) | 12 µM | 18 µM | 20 µM | Ratio IC50 [8]: >12; IC50 [9]: 18.5 µM; Ratio IC50 [10]: >12; IC50 [11]: 32.1 µM; Ratio IC50 [12]: >12
7 | CC(C)(C)OC(=O)Nc1ccc2c(c1)C(NC(=O)Nc1cccc(Br)c1)CC(C)(C)O2 (racemic) | 18 µM | 22 µM | 26 µM | 
8 | COC(=O)Nc1ccc2c(c1)C(NC(=O)Nc1cccc(C#N)c1)CC(C)(C)O2 (centres undefined) |  |  |  | IC50 [9]: 49.4 µM; IC50 [11]: 110 µM
9 | CC(C)OC(=O)Nc1ccc2c(c1)C(NC(=O)Nc1cccc(C#N)c1)CC(C)(C)O2 (centres undefined) |  |  |  | IC50 [9]: 22.7 µM; IC50 [11]: 54.8 µM
10 | CC1(C)CC(NC(=O)Nc2cccc(C#N)c2)c2cc(NC=O)ccc2O1 (racemic) | > 100 µM | > 100 µM | > 100 µM | 
11 | CC(C)(C)OC(=O)Nc1ccc2c(c1)C(NC(=O)Nc1cccc([N+](=O)[O-])c1)CC(C)(C)O2 (racemic) | 16 µM | 1 µM | 7 µM | Ratio IC50 [8]: <5; IC50 [9]: 99.8 µM; Ratio IC50 [10]: <5; IC50 [11]: > 200 µM; Ratio IC50 [12]: <5
12 | CC(C)(C)OC(=O)Nc1ccc2c(c1)C(NC(=O)Nc1cccc(C(F)(F)F)c1)CC(C)(C)O2 (racemic) | 9 µM | 9 µM | 21 µM | Ratio IC50 [8]: <2; Ratio IC50 [10]: <2; Ratio IC50 [12]: <2
13 | CC(C)(C)OC(=O)Nc1ccc2c(c1)C(NC(=O)Nc1ccccc1C#N)CC(C)(C)O2 (racemic) | 54 µM | 45 µM | 67 µM | 
14 | CC(C)(C)OC(=O)Nc1ccc2c(c1)C(NC(=O)Nc1cccc(F)c1)CC(C)(C)O2 (racemic) | 19 µM | 20 µM | 26 µM | 
15 | CC1(C)CC(NC(=O)Nc2cccc(C#N)c2)c2cc(N)ccc2O1 (racemic) | > 100 µM | > 100 µM | > 100 µM | 
16 | COc1ccc(NC(=O)NC2CC(C)(C)Oc3ccc(NC(=O)OC(C)(C)C)cc32)cc1 (racemic) | 62 µM | 33 µM | 49 µM | 
17 | COc1cccc(NC(=O)NC2CC(C)(C)Oc3ccc(NC(=O)OC(C)(C)C)cc32)c1 (racemic) | 37 µM | 30 µM | > 100 µM | 
18 | CC(C)(C)OC(=O)Nc1ccc2c(c1)C(NC(=O)Nc1ccc(C(F)(F)F)cc1)CC(C)(C)O2 (racemic) | 11 µM | 10 µM | 15 µM | Ratio IC50 [8]: >10; Ratio IC50 [10]: >10; Ratio IC50 [12]: >10
19 | CC(C)(C)OC(=O)Nc1ccc2c(c1)C(NC(=O)Nc1ccccc1C(F)(F)F)CC(C)(C)O2 (racemic) |  | > 100 µM |  | 
20 | CC(C)(C)OC(=O)Nc1ccc2c(c1)C(NC(=O)Nc1ccc([N+](=O)[O-])cc1)CC(C)(C)O2 (racemic) | 20 µM | 24 µM | 26 µM | 
21 | N#C/C(=C\c1ccc(-c2cc(Cl)ccc2Cl)o1)C(=O)Nc1cccc2ncccc12 | 80.2 µM | 47.6 µM |  | Activity (U-373MG ATCC [6]): Active; Activity (Hs 683 [2]): Active; Activity (Hs 683 [7]): Active; IC50 [11]: 98.1 µM; Activity (U-373MG ATCC [5]): Active
22 | CC(C)(C)OC(=O)Nc1ccc2c(c1)C(NC(=O)Nc1ccc(C#N)cc1)CC(C)(C)O2 (centres undefined) | 18 µM | 10 µM | 26 µM | Ratio IC50 [8]: >10; IC50 [9]: 110 µM; Ratio IC50 [10]: >10; IC50 [11]: 121 µM; Ratio IC50 [12]: >10
23 | CC1(C)CC(NC(=S)Nc2ccc([N+](=O)[O-])cc2)c2cc(Cl)ccc2O1 (centres undefined) |  |  |  | IC50 [9]: > 200 µM; IC50 [11]: > 200 µM
24 | Cc1ccc(C(=O)Nc2ccc(S(=O)(=O)O)c3cc(S(=O)(=O)O)cc(S(=O)(=O)O)c23)cc1NC(=O)c1cccc(NC(=O)Nc2cccc(C(=O)Nc3cc(C(=O)Nc4ccc(S(=O)(=O)O)c5cc(S(=O)(=O)O)cc(S(=O)(=O)O)c45)ccc3C)c2)c1 [SURAMIN] |  |  |  | IC50 [13]: > 200 µM; IC50 [9]: 13 µM
25 | CC1(C)CC(NC(=O)Nc2cccc(C#N)c2)c2ccccc2O1 (racemic) | 31 µM | 38 µM | 32 µM | 
26 | CCOC(=O)Nc1ccc2c(c1)C(NC(=O)Nc1cccc(C#N)c1)CC(C)(C)O2 (centres undefined) |  |  |  | IC50 [9]: 51.1 µM; IC50 [11]: 109 µM
27 | CC(C)(C)OC(=O)Nc1ccc2c(c1)C(NC(=O)Nc1cccc(N)c1)CC(C)(C)O2 (racemic) | 91 µM | 97 µM | > 100 µM | 
28 | CC(C)(C)OC(=O)Nc1ccc2c(c1)C(NC(=O)Nc1ccccc1[N+](=O)[O-])CC(C)(C)O2 (racemic) | 13 µM | 12 µM | 22 µM | Ratio IC50 [8]: >10; Ratio IC50 [10]: >10; Ratio IC50 [12]: >10
29 | COc1ccccc1NC(=O)NC1CC(C)(C)Oc2ccc(NC(=O)OC(C)(C)C)cc21 (racemic) | 59 µM | 30 µM | 39 µM | 
